The source made the active and inactive calls. The calls are words filed in the database; no cut-off is given here.
What was measured:
[1] = Cytotoxicity against human SH-SY5Y cells after 72 hrs by MTT assay; type: functional, cell-based
Procedure, shortened: (§1)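 Cells were grown in RPMI-1640 or DMEM with 10% NBS or FBS and 100 U/mL penicillin, at 37 °C under 5% CO₂. After 72 h with a range of compound concentrations, MTT was added for a further 4 h at 37 °C. Formazan was dissolved in DMSO and absorbance read at 570 and 630 nm. Assays ran in triplicate across three independent experiments, and IC₅₀ was calculated for 50% loss of viability.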

MCF7 = assay: Cytotoxicity against human MCF7 cells after 72 hrs by MTT assay; type: functional, cell-based; details: MCF7, 72 h; procedure, shortened: as §1
HCT-116 = assay: Cytotoxicity against human HCT116 cells after 72 hrs by MTT assay; type: functional, cell-based; details: HCT-116, 72 h; procedure, shortened: as §1
A549 = assay: Cytotoxicity against human A549 cells after 72 hrs by MTT assay; type: functional, cell-based; details: A549, 72 h
Procedure, shortened: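 After 72 h with a range of compound concentrations, MTT was added for a further 4 h at 37 °C. Formazan was dissolved in DMSO and absorbance read at 570 and 630 nm. Assays ran in triplicate across three independent experiments, and IC₅₀ was calculated for 50% loss of viability.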

Vero = assay: Cytotoxicity against African green monkey Vero cells after 72 hrs by MTT assay; type: cell-based; details: Chlorocebus sabaeus
HepG2 [2] = assay: Cytotoxicity against human HepG2 cells after 72 hrs by MTT assay; type: functional, cell-based; details: HepG2, 72 h; procedure, shortened: as §1
HepG2 [3] = assay: Induction of apoptosis in human HepG2 cells assessed as late apoptotic cells at 10 uM after 48 hrs by Annexin-V-FITC/propidium iodide staining-based flow cytometric analysis (reference value: 0.29%); type: functional
HepG2 [4] = assay: Cell cycle arrest in human HepG2 cells assessed as accumulation at S phase at 20 uM after 48 hrs by DAPI staining-based flow cytometric analysis relative to control; type: functional
Procedure, shortened: (§2)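 HepG2 cells cultured at 37 °C, 5% CO2, exposed 48 h to 5, 10 or 20 µM. Cells harvested, washed twice in PBS, and DNA content of 10,000 events read by flow cytometry. Phase proportions compared with vehicle control; significance at p<0.05 and p<0.01.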

HepG2 [5] = assay: Cell cycle arrest in human HepG2 cells assessed as decrease in accumulation at G0/G1 phase after 48 hrs by DAPI staining-based flow cytometric analysis; type: functional
Procedure, shortened: (§3)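 HepG2 cells were exposed for 48 h to 5, 10 or 20 of each agent, alongside a vehicle control. About […] cells were harvested and washed twice in PBS. DNA content was read by flow cytometry on 10,000 events, giving the percentage of cells in each phase relative to control.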

HepG2 [6] = assay: Induction of apoptosis in human HepG2 cells assessed as early apoptotic cells at 10 uM after 48 hrs by Annexin-V-FITC/propidium iodide staining-based flow cytometric analysis (reference value: 0.14%); type: functional
[7] = target: T1, Nuclear factor erythroid 2-related factor 2 (Homo sapiens) (UniProt Q16236); assay: Activation of NRF2 in human HepG2 cells after 6 hrs by spectrophotometric analysis; type: cell-based
T1 sequence (whole entry): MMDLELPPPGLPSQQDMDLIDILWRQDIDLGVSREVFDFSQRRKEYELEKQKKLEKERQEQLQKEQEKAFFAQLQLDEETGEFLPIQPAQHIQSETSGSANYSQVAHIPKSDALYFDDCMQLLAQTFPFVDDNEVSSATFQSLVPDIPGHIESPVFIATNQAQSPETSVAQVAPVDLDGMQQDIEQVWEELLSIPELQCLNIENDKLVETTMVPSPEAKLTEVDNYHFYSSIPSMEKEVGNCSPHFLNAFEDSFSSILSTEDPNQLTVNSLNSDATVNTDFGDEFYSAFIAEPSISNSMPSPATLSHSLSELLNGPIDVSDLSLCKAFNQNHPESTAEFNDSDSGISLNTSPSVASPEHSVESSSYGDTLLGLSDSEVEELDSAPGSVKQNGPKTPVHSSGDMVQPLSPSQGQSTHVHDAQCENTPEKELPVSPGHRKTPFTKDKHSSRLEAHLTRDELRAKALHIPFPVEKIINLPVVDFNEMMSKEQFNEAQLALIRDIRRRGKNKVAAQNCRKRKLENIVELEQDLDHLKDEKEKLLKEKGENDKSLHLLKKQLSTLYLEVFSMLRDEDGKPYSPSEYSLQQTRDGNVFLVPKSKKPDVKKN
Procedure, shortened: (§4)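 HepG2 cells treated 2, 4 and 8 h at 20 µM, or 6 h at 5, 10 and 20 µM. Nuclear extracts were prepared by hypotonic lysis and detergent, then 14,000 g spin at 4 °C. Nrf2 DNA-binding was measured by TransAM ELISA: nuclear extract incubated 1 h at room temperature in wells, anti-Nrf2 (1:1000) 1 h, HRP secondary (1:1000), developing solution 2-15 min, stop solution.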

HepG2 [8] = assay: Induction of apoptosis in human HepG2 cells assessed as early apoptotic cells at 20 uM after 48 hrs by Annexin-V-FITC/propidium iodide staining-based flow cytometric analysis (reference value: 0.14%); type: functional
HepG2 [9] = assay: Cell cycle arrest in human HepG2 cells assessed as accumulation at G2/M phase at 5 to 20 uM after 48 hrs by DAPI staining-based flow cytometric analysis; type: functional; procedure, shortened: as §2
HepG2 [10] = assay: Induction of apoptosis in human HepG2 cells assessed as late apoptotic cells at 20 uM after 48 hrs by Annexin-V-FITC/propidium iodide staining-based flow cytometric analysis (reference value: 0.29%); type: functional
HepG2 [11] = assay: Cell cycle arrest in human HepG2 cells assessed as accumulation at S phase after 48 hrs by DAPI staining-based flow cytometric analysis; type: functional; procedure, shortened: as §3
HepG2 [12] = assay: Induction of apoptosis in human HepG2 cells assessed as late apoptotic cells at 5 uM after 48 hrs by Annexin-V-FITC/propidium iodide staining-based flow cytometric analysis (reference value: 0.29%); type: functional
HepG2 [13] = assay: Induction of apoptosis in human HepG2 cells assessed as early apoptotic cells at 5 uM after 48 hrs by Annexin-V-FITC/propidium iodide staining-based flow cytometric analysis (reference value: 0.14%); type: functional
[14] = target: T1, Nuclear factor erythroid 2-related factor 2 (Homo sapiens); assay: Activation of NRF2 in human HepG2 cells at 20 uM by spectrophotometric analysis; type: cell-based; details: TDE = time-dependent effect; procedure, shortened: as §4

Structure (SMILES) | IC50 [1] | IC50 (MCF7) | IC50 (HCT-116) | IC50 (A549) | IC50 (Vero) | IC50 (HepG2 [2]) | Activity (HepG2 [3]) | Activity (HepG2 [4]) | Activity (HepG2 [5]) | Activity (HepG2 [6]) | Activity [7] | Activity (HepG2 [8]) | Activity (HepG2 [9]) | Activity (HepG2 [10]) | Activity (HepG2 [11]) | Activity (HepG2 [12]) | Activity (HepG2 [13]) | Activity [14]
CC(C)[S+]([O-])CCCCN=C=S (stereo unspecified) | 9.42 µM | 8.82 µM | 3.74 µM | 10.4 µM | 10.4 µM | 2.05 µM | – | – | – | – | – | – | – | – | – | – | – | –
O=c1[nH]cc(F)c(=O)[nH]1 [FLUOROURACIL] | 0.97 µM | 10.1 µM | 3.24 µM | – | 9.71 µM | – | – | – | – | – | – | – | – | – | – | – | – | –
[O-][S+](CCCCCN=C=S)Cc1ccccc1 (stereo unspecified) | 7.01 µM | 3.83 µM | 5.19 µM | 6.21 µM | 5.85 µM | 3.91 µM | – | – | – | – | – | – | – | – | – | – | – | –
O=S(=O)(CCCCN=C=S)Cc1ccccc1 | 4.78 µM | 7.55 µM | 6.28 µM | 8.89 µM | 7.17 µM | 8.49 µM | – | – | – | – | – | – | – | – | – | – | – | –
O=[N+]([O-])c1ccc(C[S+]([O-])CCCCN=C=S)cc1 (stereo unspecified) | 7.23 µM | 7.77 µM | 2.83 µM | 14.3 µM | 3.36 µM | 3.18 µM | – | – | – | – | – | – | – | – | – | – | – | –
S=C=NCCCCSCc1ccccc1 | 20.7 µM | 38.3 µM | 41.5 µM | 51.3 µM | 24.9 µM | 12.6 µM | – | – | – | – | – | – | – | – | – | – | – | –
CC(C)[S+]([O-])CCCN=C=S (stereo unspecified) | 18.1 µM | 7.93 µM | 15.9 µM | 16.7 µM | 8.25 µM | 7.14 µM | – | – | – | – | – | – | – | – | – | – | – | –
[O-][S+](CCCCN=C=S)CCc1ccccc1 (stereo unspecified) | 5.6 µM | 9.33 µM | 8.02 µM | 10.2 µM | 6.82 µM | 6.97 µM | – | – | – | – | – | – | – | – | – | – | – | –
[O-][S+](CCCCN=C=S)Cc1ccccc1 (stereo unspecified) | 5.21 µM | 3.3 µM | 3.66 µM | 7.41 µM | 4.85 µM | 2.85 µM | 10.91% | 9.11% | Dose-dependent effect | 0.72% | Dose-dependent effect | 0.24% | Active | 25.33% | Dose-dependent effect | 1.78% | 0.39% | tde
CC(C)[S+]([O-])CCCCCN=C=S (stereo unspecified) | 8.62 µM | 6.78 µM | 3.42 µM | 7.75 µM | 10.3 µM | 3.69 µM | – | – | – | – | – | – | – | – | – | – | – | –
[O-][S+](CCCCN=C=S)c1ccccc1 (stereo unspecified) | 8.75 µM | 7.05 µM | 4.53 µM | 23.8 µM | 4.33 µM | 6.34 µM | – | – | – | – | – | – | – | – | – | – | – | –
[O-][S+](CCCCN=C=S)Cc1ccccn1 (stereo unspecified) | 7.83 µM | 6.89 µM | 3.72 µM | 8.33 µM | 7.65 µM | 5.35 µM | – | – | – | – | – | – | – | – | – | – | – | –
CC(C)[S+]([O-])CCCCCCN=C=S (stereo unspecified) | 7.82 µM | 9.76 µM | 9.46 µM | 12 µM | 7.31 µM | 7.82 µM | – | – | – | – | – | – | – | – | – | – | – | –
CCCC[S+]([O-])CCCCN=C=S (stereo unspecified) | 6.47 µM | 5.84 µM | 2.81 µM | 9.56 µM | 5.15 µM | 5.93 µM | – | – | – | – | – | – | – | – | – | – | – | –
[O-][S+](CCCCN=C=S)Cc1ccco1 (stereo unspecified) | 7.79 µM | 5.68 µM | 3.47 µM | 5.64 µM | 5.25 µM | 3.86 µM | – | – | – | – | – | – | – | – | – | – | – | –
[O-][S+](CCCCCCN=C=S)Cc1ccccc1 (stereo unspecified) | 7.63 µM | 5.49 µM | 11.6 µM | 14.7 µM | 4.33 µM | 6.17 µM | – | – | – | – | – | – | – | – | – | – | – | –
[O-][S+](CCCCN=C=S)Cc1cccs1 (stereo unspecified) | 5.31 µM | 4.14 µM | 3.21 µM | 8.41 µM | 6.22 µM | 3.82 µM | – | – | – | – | – | – | – | – | – | – | – | –
CC(C)C[S+]([O-])CCCCN=C=S (stereo unspecified) | 5.7 µM | 3.66 µM | 2.06 µM | 9.09 µM | 4.98 µM | 2.16 µM | – | – | – | – | – | – | – | – | – | – | – | –
[O-][S+](CCCCN=C=S)C1CCCC1 (stereo unspecified) | 7.14 µM | 4.45 µM | 3.14 µM | 10.1 µM | 4.6 µM | 3.64 µM | – | – | – | – | – | – | – | – | – | – | – | –
CC[S+]([O-])CCCCN=C=S (stereo unspecified) | 9.81 µM | 8.26 µM | 3.85 µM | 10.2 µM | 7.9 µM | 5.35 µM | – | – | – | – | – | – | – | – | – | – | – | –
COc1ccc(C[S+]([O-])CCCCN=C=S)cc1 (stereo unspecified) | 2.79 µM | 8.89 µM | 5.46 µM | 32.5 µM | 3.71 µM | 4.62 µM | – | – | – | – | – | – | – | – | – | – | – | –
C[S+]([O-])CCCCN=C=S (stereo unspecified) [SULFORAPHANE] | 13.3 µM | 17.7 µM | 11.6 µM | 22 µM | 13.7 µM | 14.1 µM | 1.22% | 5.9% | Dose-dependent effect | 0.44% | Dose-dependent effect | 0.9% | Active | 4.19% | Dose-dependent effect | 0.73% | 0.15% | tde
CCC[S+]([O-])CCCCN=C=S (stereo unspecified) | 7.66 µM | 5.96 µM | 3.95 µM | 10.7 µM | 5.64 µM | 3.91 µM | – | – | – | – | – | – | – | – | – | – | – | –
[O-][S+](CCCN=C=S)Cc1ccccc1 (stereo unspecified) | 8.89 µM | 7.92 µM | 15.6 µM | 11.8 µM | 10.1 µM | 9.84 µM | – | – | – | – | – | – | – | – | – | – | – | –

— ChEMBL document CHEMBL2390922, “Synthesis and biological evaluation of sulforaphane derivatives as potential antitumor agents” (Eur J Med Chem, 2013)
